According to ChEMBL document CHEMBL1121853, “New antiarrhythmic agents. 7. 2,3-Diaminopropionanilides” (J Med Chem, 1981):

Assays:
[1] = organism: Mus musculus; assay: Effective dose of compound that evoked CNS toxicity in mice in the form of ataxia; assay type: functional
How it was run: (§1)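 Mice dosed subcutaneously, groups of 10. Over a 20-min period they were watched for ataxia, convulsions, loss of righting reflex or death, then each was placed in chloroform-vapor-saturated air until respiration ceased. ED50 with 95% Fieller limits for protection against tachycardia, ataxia and convulsions, calculated by Berkson's logit chi-square method.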

[2] = system: Mus musculus; assay: Percent protection against chloroform induced tachycardia in mice at 15.8 mg/kg; Inactive; assay type: functional
[3] = organism: Mus musculus; assay: Effective dose of compound that evoked CNS toxicity in mice in the form of convulsions; assay type: functional; how it was run: as §1
[4] = system: Mus musculus; assay: CNS toxicity expressed as percent of convulsions evoked in mice at a dose of 100 mg/kg; assay type: functional
[5] = Lethal dose of compound evaluated by administering intravenously to female CRCD mice; assay type: toxicity, organism-based; details: mouse, in vivo, iv
How it was run: (§2)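 Female CRCD mice (20–25 g), in groups, given compound dissolved in isotonic saline or distilled water, either by tail-vein (iv) or intraperitoneal injection. Doses expressed as base. LD50 and 95% confidence limits calculated by the minimum logit chi-square method.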

[6] = system: Rattus norvegicus; assay: Anesthetic activity of compound (1.0%) was evaluated by duration of sciatic nerve block; assay type: functional
How it was run: (§3)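 Rat sciatic nerve block: 0.2 mL of test solution (concentration as base, with 1:100 000 epinephrine) injected into the mid-thigh around the sciatic nerve trunk, both hind limbs. Five rats per concentration, so up to 10 blocks. Animals examined at frequent intervals for onset of and recovery from motor block. Duration given as mean ± standard deviation.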

[7] = system: Mus musculus; assay: Percent protection against chloroform induced tachycardia in mice at 100 mg/kg; assay type: functional
[8] = system: Rattus norvegicus; assay: Anesthetic activity of compound (0.5%) was evaluated by duration of sciatic nerve block; assay type: functional; how it was run: as §3
[9] = system: Rattus norvegicus; assay: Anesthetic activity of compound (2.0%) was evaluated by duration of sciatic nerve block
[10] = system: Mus musculus; assay: CNS toxicity expressed as percent of ataxia evoked in mice at a dose of 100 mg/kg; assay type: functional
[11] = system: Rattus norvegicus; assay: Anesthetic activity of compound (0.25%) was evaluated by duration of sciatic nerve block; assay type: functional; how it was run: as §3
[12] = system: Rattus norvegicus; assay: Anesthetic activity of compound (0.125%) was evaluated by duration of sciatic nerve block; assay type: functional; how it was run: as §3
[13] = organism: Mus musculus; assay: Effective dose of compound that protects mice against chloroform induced tachycardia; assay type: functional; how it was run: as §1
[14] = system: Mus musculus; assay: Percent protection against chloroform induced tachycardia in mice at 398 mg/kg; assay type: functional
[15] = system: Rattus norvegicus; assay: Anesthetic activity of compound (0.25%) was evaluated by duration of sciatic nerve block; NB= no blocks (0/10); assay type: functional, organism-based; how it was run: as §3
[16] = system: Rattus norvegicus; assay: Anesthetic activity of compound (0.125%) was evaluated by duration of sciatic nerve block; NB= no blocks (0/10); assay type: functional, organism-based; how it was run: as §3
[17] = system: Mus musculus; assay: CNS toxicity expressed as percent of convulsions evoked in mice at a dose of 200 mg/kg; Inactive; assay type: functional
[18] = system: Mus musculus; assay: Percent protection against chloroform induced tachycardia in mice at 200 mg/kg; Inactive; assay type: functional
[19] = system: Mus musculus; assay: CNS toxicity expressed as percent of ataxia evoked in mice at a dose of 200 mg/kg; Inactive; assay type: functional
[20] = Lethal dose of compound evaluated by administering intraperitoneally to female CRCD mice; assay type: toxicity, organism-based; details: mouse, in vivo, ip; how it was run: as §2
[21] = system: Mus musculus; assay: CNS toxicity expressed as percent of ataxia evoked in mice at a dose of 50.1 mg/kg; assay type: functional
[22] = system: Mus musculus; assay: CNS toxicity expressed as percent of ataxia evoked in mice at a dose of 10 mg/kg; assay type: functional
[23] = system: Mus musculus; assay: CNS toxicity expressed as percent of ataxia evoked in mice at a dose of 631 mg/kg; assay type: functional
[24] = system: Mus musculus; assay: Percent protection against chloroform induced tachycardia n mice at 631 mg/kg; Inactive; assay type: functional
[25] = system: Mus musculus; assay: CNS toxicity expressed as percent of convulsions evoked in mice at a dose of 631 mg/kg; assay type: functional
[26] = system: Mus musculus; assay: Percent death against chloroform induced tachycardia in mice at 631 mg/kg; assay type: functional
How it was run: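 Mice in groups of 10, dosed subcutaneously, then watched for 20 min for ataxia, convulsions, loss of righting reflex or death. Survivors were placed individually in chloroform-vapour-saturated air until respiration ceased. Percent of animals dead at the single dose was recorded alongside protection, ataxia and convulsion counts.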

[27] = system: Mus musculus; assay: CNS toxicity expressed as percent of ataxia evoked in mice at a dose of 79.4 mg/kg; assay type: functional
[28] = system: Mus musculus; assay: CNS toxicity expressed as percent of convulsions evoked in mice at a dose of 79.4 mg/kg; Inactive; assay type: functional
[29] = system: Mus musculus; assay: Percent protection against chloroform induced tachycardia in mice at 79.4 mg/kg; Inactive; assay type: functional

| SMILES | ED50 [1] | ED50 [3] | Duration [6] | Duration [8] | Duration [11] | Duration [12] | ED50 [13] | LD50 [20] | also measured |
| --- | --- | --- | --- | --- | --- | --- | --- | --- | --- |
| C=CCN(C)CC(C(=O)Nc1c(C)cccc1C)N(C)CC=C (centres undefined) | 13 mg/kg | 17 mg/kg | – | – | – | – | – | – | Protection [2]: 30% |
| CCN(CC)CC(C(=O)Nc1cccc(OC)c1)N(CC)CC (centres undefined) | – | – | 145 min | 100 min | 87 min | 77 min | – | – | Convulsions [4]: 0%; LD50 [5]: 20 mg/kg; Protection [7]: 60%; Duration [9]: 265 min; Ataxia [10]: 0% |
| CCN(CC)CC(=O)Nc1c(C)cccc1C [LIDOCAINE] | 42 mg/kg | – | 162 min | 123 min | 102 min | – | 61 mg/kg | – | – |
| CCOc1ccc(NC(=O)C(CN(C)C)N(C)C)cc1OCC (centres undefined) | 199 mg/kg | 317 mg/kg | 133 min | 83 min | – | – | – | – | Protection [14]: 50%; Duration [9]: 147 min; Duration [15]: No blocks; Duration [16]: No blocks |
| Cc1cccc(C)c1NC(=O)C1CNCCN1 (centres undefined) | – | – | – | – | – | – | – | – | Convulsions [17]: 0%; Protection [18]: 10%; Ataxia [19]: 0% |
| CCCN(CC)CC(C(=O)Nc1ccc(OC)cc1C)N(CC)CCC (centres undefined) | – | – | – | 227 min | 107 min | 96 min | – | 66 mg/kg | – |
| Cc1cccc(C)c1NC(=O)C(CN(C)C)N(C)C (centres undefined) | 16 mg/kg | 23 mg/kg | – | – | – | – | 17 mg/kg | – | – |
| CCCN(CC)C(CC)C(=O)Nc1c(C)cccc1C (centres undefined) [ETIDOCAINE] | – | – | – | 279 min | 222 min | 156 min | – | 56 mg/kg | LD50 [5]: 7 mg/kg |
| CCN(CC)CC(C(=O)Nc1ccc(OC)cc1C)N(CC)CC (centres undefined) | – | – | 150 min | 157 min | 151 min | 162 min | – | 102 mg/kg | Duration [9]: 184 min |
| CCCN(CC)CC(C(=O)Nc1ccccc1OC)N(CC)CCC (centres undefined) | – | – | – | 260 min | 116 min | 80 min | – | – | LD50 [5]: 11 mg/kg |
| CCN(CC)CC(C(=O)Nc1ccccc1OC)N(CC)CC (centres undefined) | – | 65 mg/kg | 178 min | 66 min | 91 min | – | 81 mg/kg | 70 mg/kg | Duration [9]: 184 min; Ataxia [21]: 40% |
| CCOc1ccccc1NC(=O)C(CN(C)CC)N(C)CC (centres undefined) | – | – | 189 min | 136 min | 105 min | 78 min | – | 94 mg/kg | – |
| CCN(C)CC(C(=O)Nc1c(C)cccc1C)N(C)CC (centres undefined) | – | 12 mg/kg | – | – | – | – | 13 mg/kg | – | Ataxia [22]: 100% |
| Cc1cccc(C)c1NC(=O)C(C)N (centres undefined) [TOCAINIDE] | 146 mg/kg | – | 79 min | 44 min | – | – | 250 mg/kg | – | LD50 [5]: 94 mg/kg |
| CCN(CC)CC(C(=O)Nc1cc(C)ccc1OC)N(CC)CC (centres undefined) | 96 mg/kg | 137 mg/kg | 273 min | 166 min | 125 min | 94 min | 106 mg/kg | 81 mg/kg | – |
| Cc1cccc(C)c1NC(=O)C(CN1CCCC1)N1CCCC1 (centres undefined) | 12 mg/kg | 12 mg/kg | – | – | – | – | 14 mg/kg | – | – |
| CCN(CC)CCC(=O)Nc1c(C)cccc1C | 52 mg/kg | – | 184 min | 146 min | 110 min | – | 69 mg/kg | – | – |
| Cc1cccc(C)c1NC(=O)C(CN(C)C(C)C)N(C)C(C)C (centres undefined) | 6 mg/kg | 9.3 mg/kg | – | – | – | – | 6.1 mg/kg | – | – |
| C#CCN(C)CC(C(=O)Nc1c(C)cccc1C)N(C)CC#C (centres undefined) | – | – | – | – | – | – | – | – | Ataxia [23]: 40%; Protection [24]: 0%; Convulsions [25]: 40%; Death [26]: 40% |
| COCCN(C)CC(C(=O)Nc1c(C)cccc1C)N(C)CCOC (centres undefined) | 4.3 mg/kg | 5.1 mg/kg | – | – | – | – | 2.6 mg/kg | – | – |
| Cc1cccc(C)c1NC(=O)C(CN1CCOCC1)N1CCOCC1 (centres undefined) | – | – | 138 min | 102 min | 72 min | 72 min | – | – | Ataxia [27]: 100%; Convulsions [28]: 0%; Protection [29]: 10%; Duration [9]: 193 min |
| CCOc1ccccc1NC(=O)C(CN(CC)CC)N(CC)CC (centres undefined) | – | – | – | 176 min | 138 min | 140 min | – | 81 mg/kg | – |
